Measured values from ChEMBL document CHEMBL1155097, “T-type Ca2+ channel blockers suppress the growth of human cancer cells” (Bioorg Med Chem Lett, 2008).

Columns and labels:
SK-OV-3 = test: Growth inhibition of human SKOV3 cells after 72 hrs by SRB assay; format: functional; settings: SK-OV-3, 72 h
Outline: (§1)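 Cells seeded in 96-well plates, in exponential growth at time of sample addition; various concentrations added in triplicate, 37 °C, 5% CO2, 72 h. Fixed with formalin 30 min at room temperature, tap-water washed, stained with 0.4% SRB 30 min, washed with 1% acetic acid, dye solubilized in 10 mM unbuffered Tris base; OD at 520 nm. GI50 from dose–response curve, three independent experiments.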

SK-MEL-2 = test: Growth inhibition of human SK-MEL-2 cells after 72 hrs by SRB assay; format: functional; settings: SK-MEL-2, 72 h; outline: as §1
A549 = test: Growth inhibition of human A549 cells after 72 hrs by SRB assay; format: functional; settings: A549, 72 h; outline: as §1
DU-145 = test: Growth inhibition of human DU145 cells after 72 hrs by SRB assay; format: functional; settings: DU-145, 72 h; outline: as §1
HT-29 = test: Growth inhibition of human HT29 cells after 72 hrs by SRB assay; format: functional; settings: HT-29, 72 h; outline: as §1
Mus musculus = test: Acute toxicity in ICR CD1 mouse assessed as mortality at 1000 mg/kg, po after 5 days; format: organism-based; design: dose 1000 mg/kg, route oral; settings: in vivo, 120 h
Outline: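 Single oral dose given as a corn oil mixture to two CD-1 (ICR) mice, with mortality monitored over 5 days.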

[1] = biological target: Voltage-dependent T-type calcium channel subunit alpha-1G (Homo sapiens, UniProt O43497); test: Inhibition of T-type calcium channel Cav3.1 alpha1G expressed in HEK293 cells by whole cell patch-clamp method; format: cell-based
Outline: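 HEK293 stably coexpressing Cav3.1 (alpha1G) and Kir2.1; whole-cell recording, 3–4 MΩ electrodes. Internal (mM): 130 KCl, 11 EGTA, 5 Mg-ATP, 10 HEPES, pH 7.4. External (mM): 140 NaCl, 2 CaCl2, 10 HEPES, 10 glucose, pH 7.4. Currents evoked every 15 s by 50 ms step from −100 to −30 mV. IC50 for peak-current inhibition fitted from dose–response curves, three independent experiments.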

Voltage-dependent T-type calcium channel subunit alpha-1G, sequence (O43497 whole entry): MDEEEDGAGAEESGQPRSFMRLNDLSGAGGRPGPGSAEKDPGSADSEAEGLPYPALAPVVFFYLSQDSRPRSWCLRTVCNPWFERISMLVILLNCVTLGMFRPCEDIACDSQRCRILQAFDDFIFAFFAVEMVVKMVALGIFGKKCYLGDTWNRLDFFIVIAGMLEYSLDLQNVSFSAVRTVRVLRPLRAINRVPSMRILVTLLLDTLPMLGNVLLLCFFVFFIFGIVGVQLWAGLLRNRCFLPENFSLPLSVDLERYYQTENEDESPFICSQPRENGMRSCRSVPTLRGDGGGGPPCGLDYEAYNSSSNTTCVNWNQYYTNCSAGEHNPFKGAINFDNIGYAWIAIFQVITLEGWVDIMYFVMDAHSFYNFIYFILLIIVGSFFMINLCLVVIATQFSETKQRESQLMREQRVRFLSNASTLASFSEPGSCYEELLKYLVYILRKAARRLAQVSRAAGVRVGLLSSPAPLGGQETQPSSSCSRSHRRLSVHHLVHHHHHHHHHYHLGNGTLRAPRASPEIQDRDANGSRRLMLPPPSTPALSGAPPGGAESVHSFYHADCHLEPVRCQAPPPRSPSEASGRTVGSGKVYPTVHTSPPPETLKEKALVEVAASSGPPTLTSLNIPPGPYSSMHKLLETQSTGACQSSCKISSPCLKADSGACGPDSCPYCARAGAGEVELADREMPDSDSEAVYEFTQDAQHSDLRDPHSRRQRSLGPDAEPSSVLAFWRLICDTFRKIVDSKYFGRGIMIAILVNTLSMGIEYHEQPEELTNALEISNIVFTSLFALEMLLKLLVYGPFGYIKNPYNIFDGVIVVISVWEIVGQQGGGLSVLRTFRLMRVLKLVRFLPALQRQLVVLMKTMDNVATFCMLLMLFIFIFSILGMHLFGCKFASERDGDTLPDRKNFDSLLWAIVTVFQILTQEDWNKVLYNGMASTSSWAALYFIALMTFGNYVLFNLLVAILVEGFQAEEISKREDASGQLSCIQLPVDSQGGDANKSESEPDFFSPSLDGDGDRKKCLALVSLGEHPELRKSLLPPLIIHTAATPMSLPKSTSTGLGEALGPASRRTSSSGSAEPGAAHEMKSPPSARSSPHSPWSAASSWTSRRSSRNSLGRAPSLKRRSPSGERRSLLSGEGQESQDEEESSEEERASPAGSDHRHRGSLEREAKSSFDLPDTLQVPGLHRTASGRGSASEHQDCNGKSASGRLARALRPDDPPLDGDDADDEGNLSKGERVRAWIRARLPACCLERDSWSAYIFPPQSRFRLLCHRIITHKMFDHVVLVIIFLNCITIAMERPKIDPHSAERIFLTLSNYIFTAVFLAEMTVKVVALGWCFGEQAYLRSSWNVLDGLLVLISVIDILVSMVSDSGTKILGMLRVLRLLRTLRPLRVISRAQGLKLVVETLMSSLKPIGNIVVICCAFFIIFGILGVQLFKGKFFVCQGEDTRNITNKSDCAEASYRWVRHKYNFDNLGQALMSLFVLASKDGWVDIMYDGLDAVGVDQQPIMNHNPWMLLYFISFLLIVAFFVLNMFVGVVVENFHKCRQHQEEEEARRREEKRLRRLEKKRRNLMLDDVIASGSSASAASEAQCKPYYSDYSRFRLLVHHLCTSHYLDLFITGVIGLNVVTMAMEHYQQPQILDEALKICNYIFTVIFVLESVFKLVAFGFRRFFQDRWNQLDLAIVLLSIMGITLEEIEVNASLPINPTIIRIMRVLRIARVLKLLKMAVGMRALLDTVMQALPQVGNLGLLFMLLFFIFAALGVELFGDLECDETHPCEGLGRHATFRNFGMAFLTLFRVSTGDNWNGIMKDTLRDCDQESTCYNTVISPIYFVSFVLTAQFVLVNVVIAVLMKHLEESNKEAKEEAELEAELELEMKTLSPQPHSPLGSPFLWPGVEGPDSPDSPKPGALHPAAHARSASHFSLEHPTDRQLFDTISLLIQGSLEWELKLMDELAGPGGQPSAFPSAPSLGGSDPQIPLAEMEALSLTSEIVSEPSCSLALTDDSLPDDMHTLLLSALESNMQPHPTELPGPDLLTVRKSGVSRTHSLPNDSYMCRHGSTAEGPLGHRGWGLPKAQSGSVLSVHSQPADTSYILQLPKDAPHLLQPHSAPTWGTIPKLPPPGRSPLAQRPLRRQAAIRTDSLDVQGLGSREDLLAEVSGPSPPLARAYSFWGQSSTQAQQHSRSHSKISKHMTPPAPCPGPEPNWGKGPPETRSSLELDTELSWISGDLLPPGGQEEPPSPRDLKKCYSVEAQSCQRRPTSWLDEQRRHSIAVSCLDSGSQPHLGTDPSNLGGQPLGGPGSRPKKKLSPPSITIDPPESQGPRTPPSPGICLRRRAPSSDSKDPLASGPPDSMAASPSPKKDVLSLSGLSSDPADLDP

| SMILES | GI50 (SK-OV-3) | GI50 (SK-MEL-2) | GI50 (A549) | GI50 (DU-145) | GI50 (HT-29) | Activity (Mus musculus) | IC50 [1] |
| --- | --- | --- | --- | --- | --- | --- | --- |
| COC(=O)CC1c2ccccc2N=C(Nc2ccc(-c3ccccc3)cc2)N1CCCCCN (stereo unspecified) | 3990 nM | 1800 nM | 2900 nM | 4090 nM | 1080 nM |  |  |
| COC(=O)CC1c2ccccc2N=C(NCCCCCNC(=O)OC(C)(C)C)N1c1ccc(-c2ccccc2)cc1 (stereo unspecified) | 4610 nM | 4310 nM | 3830 nM | 3830 nM | 2080 nM |  |  |
| CN(CCCCCN1CCCC1)C1=Nc2ccccc2C(CC(=O)NCc2ccccc2)N1c1ccc(-c2ccccc2)cc1 (stereo unspecified) | 2760 nM | 690 nM | 870 nM | 2490 nM | 610 nM |  |  |
| O=C(CC1c2ccccc2N=C(N2CCCCC2)N1c1ccccc1)NCc1ccc(NS(=O)(=O)c2ccc(F)cc2)cc1 (stereo unspecified) | 1950 nM | 1730 nM | 1930 nM | 1710 nM | 1710 nM |  |  |
| CC(C)(C)OC(=O)NCCCCCN1C(Nc2ccc(-c3ccccc3)cc2)=Nc2ccccc2C1CC(=O)NCc1ccccc1 (stereo unspecified) | 2010 nM | 1590 nM | 1870 nM | 1790 nM | 1700 nM |  |  |
| CN(C)CCCCCN(C)C1=Nc2ccccc2C(CC(=O)NCc2ccccc2)N1c1ccc(-c2ccccc2)cc1 (stereo unspecified) | 660 nM | 480 nM | 170 nM | 190 nM | 40 nM | Non-toxic |  |
| COC(=O)CC1c2ccccc2N=C(N(C)CCCCCN(C)C)N1c1ccc(-c2ccccc2)cc1 (stereo unspecified) | 1950 nM | 1910 nM | 1770 nM | 1780 nM | 520 nM |  |  |
| CN(C)C1=Nc2ccccc2C(CC(=O)NCc2ccc([N+](=O)[O-])cc2)N1c1ccccc1 (stereo unspecified) | > 100000 nM | 31600 nM | > 100000 nM | > 100000 nM | 22300 nM |  | 350 nM |
| CN(C)C1=Nc2ccccc2C(CC(=O)NCc2ccc(N)cc2)N1c1ccccc1 (stereo unspecified) | > 100000 nM | 44000 nM | > 100000 nM | > 100000 nM | 28300 nM |  | 380 nM |
| Cc1ccc(S(=O)(=O)Nc2ccc(CNC(=O)CC3c4ccccc4N=C(N(C)C)N3c3ccccc3)cc2)cc1 (stereo unspecified) | 15600 nM | 8530 nM | 14300 nM | 6520 nM | 3150 nM |  | 630 nM |
| CCN1C(N2CCCCC2)=Nc2ccccc2C1CC(=O)NCc1ccc(NS(=O)(=O)c2ccc(F)cc2)cc1 (stereo unspecified) | 26100 nM | 17000 nM | 24500 nM | 17200 nM | 13900 nM |  | 1040 nM |
| CC(C)(C)OC(=O)NCCCCCNC1=Nc2ccccc2C(CC(=O)NCc2ccccc2)N1c1ccccc1 (stereo unspecified) | 7180 nM | 2020 nM | 7740 nM | 4260 nM | 3180 nM |  | 570 nM |
| CC(C)(C)OC(=O)NCCCCCNC1=Nc2ccccc2C(CC(=O)NCc2ccccc2)N1c1ccc(-c2ccccc2)cc1 (stereo unspecified) | 1610 nM | 1480 nM | 1830 nM | 1640 nM | 1670 nM |  |  |
| COc1cccc2c1C(=O)c1c(O)c3c(c(O)c1C2=O)C[C@@](O)(C(=O)CO)C[C@@H]3O[C@H]1C[C@H](N)[C@H](O)[C@H](C)O1 (stereo in doubt) [DOXORUBICIN] | 120 nM | 110 nM | 160 nM | 60 nM | 210 nM |  |  |
